Assay results from PubChem BioAssay AID588416 (The Scripps Research Institute Molecular Screening Center, 2011).
Calls of active or inactive are those of the source.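 Rule for the calls: active = IC50 at or below 1000 nM; inactive = IC50 above 1000 nM.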

Molecular target: Protein-arginine deiminase type-4 (Homo sapiens) (UniProt Q9UM07)
Test: human PAD4 inhibitor potency, late-stage follow-up, biochemical, colorimetric substrate assay, assay provider data, 0-50 µM (AID 588416)
Details: recombinant PAD4, BAEE substrate, citrulline colorimetric absorbance
How it was run: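 Test system: recombinant PAD4. Input: 0.2 µM PAD4. Buffer or medium: Tris-HCl pH 7.6, CaCl2, DTT. Reagent: BAEE arginine ester substrate, 10 mM. Compound dosing: 7-point series, top 50 µM. Timing: 15 min compound preincubation, then 15 min substrate reaction, 37 °C. Measured by: citrulline absorbance, 540 nm. Read-out basis: IC50 from dose-response fit. Replicates: duplicates.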

Protein-arginine deiminase type-4 (Homo sapiens), sequence (Q9UM07 whole entry, looked up): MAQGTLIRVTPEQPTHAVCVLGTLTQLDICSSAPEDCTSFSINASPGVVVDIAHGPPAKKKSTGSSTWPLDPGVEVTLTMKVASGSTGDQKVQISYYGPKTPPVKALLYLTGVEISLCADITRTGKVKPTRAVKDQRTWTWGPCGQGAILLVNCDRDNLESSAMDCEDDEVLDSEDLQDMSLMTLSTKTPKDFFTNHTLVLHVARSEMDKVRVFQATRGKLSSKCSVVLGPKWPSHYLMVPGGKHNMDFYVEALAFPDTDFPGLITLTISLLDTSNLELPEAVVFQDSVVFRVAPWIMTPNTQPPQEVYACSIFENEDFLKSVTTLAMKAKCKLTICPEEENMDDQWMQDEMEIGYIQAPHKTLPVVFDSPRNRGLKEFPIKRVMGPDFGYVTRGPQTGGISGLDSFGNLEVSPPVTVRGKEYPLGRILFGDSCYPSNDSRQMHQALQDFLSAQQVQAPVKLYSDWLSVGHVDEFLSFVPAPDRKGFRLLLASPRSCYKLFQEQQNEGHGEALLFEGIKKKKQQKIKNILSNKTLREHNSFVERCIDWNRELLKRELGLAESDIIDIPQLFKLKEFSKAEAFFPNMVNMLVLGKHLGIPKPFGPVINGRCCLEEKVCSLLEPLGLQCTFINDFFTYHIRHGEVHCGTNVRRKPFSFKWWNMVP

- IC50: inactive
Compound: O=C1C=C(Br)C(=O)c2ncccc21
